From ChEMBL document CHEMBL4513216, “Probing the Open Global Health Chemical Diversity Library for Multistage-Active Starting Points for Next-Generation Antimalarials” (ACS Infect Dis, 2020)

experiment: Toxicity liver stage against HepG2, at 10uM; type: cell-based; design: test concentration 10 uM, cell line HepG2-A16-CD81EGFP; conditions: human, HepG2-A16-CD81EGFP cells; read-out: INHIBITION
Procedure, shortened: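 Uninfected HepG2-A16-CD81EGFP cells, 3 × 10^3 per well, 1536-well, plated on prespotted compound at 10 μM final, parasite-free screening media added to match infected plates; puromycin 10 μM positive, DMSO 0.5% negative; run in parallel with 48 h PbLuc assay at 37 °C, 5% CO2; viability by CellTiter-Glo luminescence, normalized to controls.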

Compound	cytotoxicity at 10 µM [%]
COCCO[C@H]1COCCN(C2CCN(C)CC2)C1	3.08
Cc1cc(O)cc2c(=O)oc(CC(C)O)cc12 (stereo not drawn)	0.346
Cc1[nH]c2nc(CNc3ccccc3Cl)nn2c(=O)c1C	-1.29
Cc1nc(-c2ccoc2)n(CC(=O)NCC(C)C)c1C	-1.49
NC1(CNC(=O)c2cc3ccccc3[nH]2)CCCC1	15.5
COc1ccc2c(c1)CN(C)C(=O)CCN2CC(O)C(F)(F)F (stereo not drawn)	-6.84
Cc1occc(=O)c1OCC(=O)N1CCc2ccccc2C1	-0.765
Cc1nn(-c2ccc(C(=O)O)cc2)c2c1C(c1ccsc1)SCC(=O)N2 (stereo not drawn)	0.153
CC(C)c1sc(Br)nc1C(=O)NCc1ccco1	-2.89
CC(=O)CSc1nc2c(cnn2CCO)c(=O)[nH]1	-2.22
CCCc1cc(=O)[nH]c2nnc(SCC(=O)NCCc3ccccc3)n12	14.2
CCN(c1ccsc1C(=O)N1CCC(C)CC1)S(=O)(=O)c1ccccc1	14.7
COc1cccc(-c2cnc3n2CCC32CCN(C(C)=O)CC2)c1	-2.05
O=C(Nc1ccccc1)C1=NOC2(CCCN(C(=O)N3CCCC3)C2)C1 (stereo not drawn)	-1.66
O=C(c1cccs1)N1CCOCC2(C1)CN(c1ccccc1)C(=O)CO2 (stereo not drawn)	-0.756
O=C(c1ccco1)N1CCCC2(CN(Cc3ccoc3)CCO2)C1 (stereo not drawn)	-2.59
Cc1cc(NCCO)nc(N2CCN(C)CC2)c1C#N	-17.4
CCc1c(C(=O)O)nnn1-c1cc(C)ccc1C	-23.7
CCc1c(C)n(CCOC)c2nc3ccccc3n2c1=O	-0.277
O=C(NCCCN1CCOCC1)c1cc(-c2ccc3c(c2)CCO3)n[nH]1	-3.73
CC(C)CCn1[nH]c(CNc2ccccc2)nc1=O	1.62
Cc1cnc(N2CCC3(CCN(CC4CC4)C3=O)CC2)nc1	6.17
Cn1cc(CN2CCCn3cnc(CN4CCCC4=O)c3C2)cn1	-1.39

Compound	cytotoxicity at 10 µM [%]
Cc1ccoc1C(=O)N1CC[C@H]2O[C@@H](C)C[C@H]2C1	-4.93
O=C(c1ccsc1)N1CCc2c(COCc3ccncc3)cncc2C1	-1.48
FC(F)(F)c1cc(C2CCN(c3cnccn3)CC2)n2ccnc2n1	-1.53
CCS(=O)(=O)N1C[C@@H](C(=O)NC(C)C)[C@@]2(Cc3ccccc3C(=O)N2)C1	1.11
CC(C)N1CCCCC1c1cc(CO)[nH]n1 (stereo not drawn)	4.61
O=C(NC1CC1)c1cc(C2CCCN(Cc3ccccn3)C2)no1 (stereo not drawn)	-31.9
O=C(Cc1ccccn1)N1CCC(c2noc(-c3ccncc3)n2)CC1	-26.8
O=C(c1ccco1)N1CCC(n2nc(-c3ccco3)ccc2=O)CC1	-20.5
Cc1ccc2nc(C3CCN(CC(C)C)CC3)nc(O)c2c1	7.69
Cc1ncc2c(n1)CN(Cc1ncc(C(C)(C)C)o1)CC2	0.96
N#CCCN(CCC#N)Cc1ccc(Br)c2cccnc12	1.73
Cc1cc(C)c(S(N)(=O)=O)cc1C(=O)NCCN1CCC(C)CC1	-0.77
O=C(NCc1ccon1)c1c(F)cc(Br)cc1F	12.3
Cc1cc2ccccc2n1CC(=O)NC(C)C(=O)N1CCOCC1 (stereo not drawn)	3.57
CCC1(CC)CC(=O)N(CC(O)c2cccc(Br)c2)C1=O (stereo not drawn)	3.89
COCCN(C(=O)c1ccsc1)c1ccc(C#N)cc1	4.19
O=C(COCc1ccccc1)NCc1ccc(O)c(F)c1	1.05
Cc1cc(CN(C)C(=O)CC(C)C)no1	-3.57
CC(C)CCn1ccc(NC2CCSC2)n1 (stereo not drawn)	6.93
O=C(NCCc1nccs1)N1CCC(n2cccc2)CC1	5.87
CC(C)(C)C(=O)NCCC(=O)NS(=O)(=O)c1cccc(C#N)c1	1.01
Cc1csc(CN(C)CCCOc2cccc(C#N)c2)n1	-7.03
O=C1CC(N(C(=O)c2ccccc2Br)C2CC2)C(=O)N1 (stereo not drawn)	10.3

Compound	cytotoxicity at 10 µM [%]
Cn1cc(C(=O)N2CCN(Cc3cscn3)CC2)ccc1=O	-4.79
Cc1ccc(C(=O)NCCCS(=O)(=O)c2ccccc2)c(=O)[nH]1	-4.97
CC(C(=O)Nc1ccnn1C(C)C)N1CCN(Cc2ccccc2)CC1 (stereo not drawn)	-7.55
CC(C)(C)n1ncc2c1CCCC2NCc1cccc(C(N)=O)c1 (stereo not drawn)	-0.25
CC(C)(C)OC(=O)N1CCC(C(=O)NCc2cc3ccccc3[nH]2)C1 (stereo not drawn)	2.34
CN(Cc1ccc(F)cc1)S(=O)(=O)N1CCOCC1	2.35
Cc1cc(C)n(CCCNC(=O)C(C)NC(=O)CC2CCCCC2)n1 (stereo not drawn)	-1.06
CCNC(=O)C1CCCN1S(=O)(=O)c1sc(=O)[nH]c1C (stereo not drawn)	1.34
CCOC(=O)c1nc(CN2CCN(C(=O)NC3CCCCC3)CC2)cs1	-3.47
O=C(NC(CN1CCCC1)c1ccccc1)c1c(O)cc(F)cc1F (stereo not drawn)	-2.3
O=C(Nc1nncs1)N(Cc1cccc(O)c1)C1CC1	4.14
CC(C)n1nc2c(cc1=O)CN(CCOc1ccc(C#N)cc1)CC2	14.9
Cc1noc(C2CCN(C(C)c3nc(C4CC4)no3)CC2)n1 (stereo not drawn)	7.57
CC(C)N(CCNCc1ccc(C#N)cc1)C1CC1	-2.54
CC(C)c1nsc(N2CCSCC2)n1	-11.6
CC(=O)c1cccc(NC(=O)N2CCCCC2CN2CCCC2=O)c1 (stereo not drawn)	0.582
CC(Nc1ccc(Oc2cccc(C#N)c2)cc1)C(=O)NC1CC1 (stereo not drawn)	6.91
Cc1ccccc1C1(CNC(=O)c2cccc(S(C)(=O)=O)c2)CC1	-0.185
Cn1cnnc1C1CCN(c2cncc(-n3cccn3)n2)CC1	-8.37
CCc1nnsc1C(=O)NC1CCN(c2ccccn2)CC1	-2.49
O=C(c1cccnc1-n1cncn1)N1CCN(CC2CC2)CC1	-10.9
CCC(C)NC(=O)Cc1c(C)nc2c(c1C)c(=O)[nH]n2C (stereo not drawn)	-11.4
CCn1c(CN(C)C)nnc1C1CCN(Cc2ccccn2)CC1	12.5

Compound	cytotoxicity at 10 µM [%]
CC(C)c1nc(CN(C)C(=O)C2CC(=O)N(Cc3ccncc3)C2)cs1 (stereo not drawn)	-3.75
Cc1c(Cl)cc(C(=O)N(CCO)Cc2nccn2C)cc1Cl	2.66
CC(=O)N[C@@H]1CN(C(=O)c2cc3sccc3[nH]2)C[C@H]1c1ccc(C)o1	8.98
CCc1ccc(CN2CCN(c3ccc(Cl)nn3)CC2)nc1	-2.98
CCN(C)C(=O)c1coc(COc2ccccc2)n1	3.36
O=C(CC1CCc2ccccc21)NCCSc1ccccn1 (stereo not drawn)	-0.214
CCC[C@@H]1CN(c2ncnc3sccc23)C[C@H]1C(=O)O	1.96
Cc1nc(CCN2CCCCC2)n(-c2ccc(F)cc2)n1	-2.23
C[C@@H]1CN(C(=O)C2CCS(=O)(=O)CC2)C[C@]1(C)O	-4.11
COc1ccccc1-c1ncc(CN2C[C@@H](N(C)C)[C@H](C(C)C)C2)s1	-12.3
CCN(Cc1cnn(CC)c1)Cc1c(Cl)cncc1Cl	-2.65
COc1ccc(CN2CC[C@@H](N)[C@@H](OC)C2)cc1Cn1cncn1	-3.7
Cc1cccc(C(C(=O)N2CC(c3cccnc3)C2)N(C)C)c1 (stereo not drawn)	-4.8
CCCn1cc(-c2cc(-c3c[nH]cn3)c(C#N)c(N)n2)c(C)n1	10.3
CCOc1ccccc1-n1c(C2CC2)n[nH]c1=O	1.12
Cc1ncoc1C(=O)N1CCOC(CCCC(C)C)C1 (stereo not drawn)	8.29
c1cnnc(N2CCC(c3nnc(Cn4ccnc4)n3C3CC3)CC2)c1	6.71
O=C(c1ccc(C2CCNC2)cc1)N1CCC(N2CCC(O)CC2)CC1 (stereo not drawn)	-7.62
COc1ccc(-c2nc(CN3CCOCS3(=O)=O)c(C)o2)cc1	-0.0714
Cc1ccc(NC(=O)N2CCCC2)c(OCC2CCCO2)c1 (stereo not drawn)	6.36
O=C(Nc1ccc(CCN2CCOCC2)cc1)C1CCCC1	-16
COc1cc(C2(C(=O)N3CCCC(n4cncn4)C3)CC2)ccc1C (stereo not drawn)	-6.16
CCc1nnc2n1CCN(C(C(=O)NC1CC1)c1ccccc1)C2 (stereo not drawn)	-7.07

Compound	cytotoxicity at 10 µM [%]
Cc1cc(C)n(CC2CCCCN2CCc2ccncc2)n1 (stereo not drawn)	-7.07
Cc1cc(C)n(CC(=O)N2CCC(Nc3cccnn3)CC2)n1	-0.397
O=C(CCOc1cccc(Cl)c1)N1CCN(c2cnccn2)CC1	-0.284
O=C(NCc1nnc2n1CCC2)N1CCc2sccc2C1	-12.5
CN(C)CCC1CCN(Cc2ccn(C)c(=O)c2)CC1	-12.5
COc1ccc(C(=O)N(C)Cc2nnc3ccccn23)c(OC)c1OC	-11.5
Cc1nc(C)n(CC2CCCN2CCC(=O)N2CCCCC2)n1 (stereo not drawn)	-2.67
O=C(CCc1ccccn1)N1CCCC1	-6.96
Cc1ncc(CN2CCOC(CN(C)c3cccnn3)C2)s1 (stereo not drawn)	2.86
CC(C)(C)c1cn2nc(N3CCCC(Cn4cncn4)C3)sc2n1 (stereo not drawn)	-9.32
COc1cccc(CNCc2c(C(C)C)nn(C)c2N(C)C)c1OC	1.87
COCCN1CCN(Cc2cccc(C(=O)N(C)C)c2)CC1C (stereo not drawn)	5
Cc1cnn(CCNCc2ccccc2OCc2cccnc2)c1	3.8
Cc1cc(CN2Cc3ccccc3CC2c2nnc(C)o2)on1 (stereo not drawn)	-0.962
Cc1nc(Nc2nncs2)cc(C2CCCN2)n1 (stereo not drawn)	-1.03
Cc1nn(C)c(N(C)C)c1CNCc1nnc2n1CCCCC2	-5.68
CO[C@H]1CCN(C2CCOCC2)C[C@@H]1Cc1ccccc1	3.11
CN(C)C(=O)CN1CCOCC2(CCN(CC3CCOC3)CC2)C1 (stereo not drawn)	7.54
Cc1ccc(CN2CCc3ncnc(-c4ccoc4)c3CC2)o1	0.968
CN1[C@H](CN2CCCC2)C[C@@H]2CN(C(=O)Cc3ccsc3)CC[C@@H]21	-3.45
O=C(CC(F)(F)F)N1C[C@@H]2CC[C@H]1CN(Cc1ccccc1)C2	-3.63
